Source: ChEMBL document CHEMBL3124806, “Imidazopyridine-fused [1,3]-diazepinones: synthesis and antiproliferative activity” (Eur J Med Chem, 2014)

Legend:
Type in all cases: functional
KM12 = experiment: Cytotoxicity against human KM12 cells assessed as cell growth at 10 uM after 48 hrs by SRB assay relative to untreated control; settings: KM12, 48 h, read-out: Activity
Method in brief: (§1)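 NCI-60 panel screen at a single concentration of 10 μM with 48 h incubation. Cell density measured by sulforhodamine B protein-binding dye and read spectrophotometrically. Growth expressed as percent of untreated control cells.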

OVCAR-3 = experiment: Cytotoxicity against human OVCAR3 cells assessed as cell growth at 10 uM after 48 hrs by SRB assay relative to untreated control; settings: OVCAR-3, 48 h, read-out: Activity
Method in brief: (§2)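 NCI-60 one-dose screen: each agent added at 10 µM, cultures incubated 48 h. Endpoint by sulforhodamine B protein-binding dye read spectrophotometrically; growth expressed as percent of untreated control cells.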

HOP-92 = experiment: Cytotoxicity against human HOP92 cells assessed as cell growth at 10 uM after 48 hrs by SRB assay relative to untreated control; settings: HOP-92, 48 h, read-out: Activity; method in brief: as §1
BT-549 = experiment: Cytotoxicity against human BT549 cells assessed as cell growth at 10 uM after 48 hrs by SRB assay relative to untreated control; settings: BT-549, 48 h, read-out: Activity; method in brief: as §1
[1] = Cytotoxicity against human OVCAR4 cells assessed as cell growth at 10 uM after 48 hrs by SRB assay relative to untreated control; settings: OVCAR-4, 48 h, read-out: Activity; method in brief: as §2
SNB-75 = experiment: Cytotoxicity against human SNB75 cells assessed as cell growth at 10 uM after 48 hrs by SRB assay relative to untreated control; settings: SNB-75, 48 h, read-out: Activity
Method in brief: (§3)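 NCI-60 single-dose screen. Compounds were added to the cultures at 10 μM and incubated for 48 h. The end point was sulforhodamine B protein staining read spectrophotometrically. Growth is reported as percent of untreated control cells.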

NCI-H23 = experiment: Cytotoxicity against human NCI-H23 cells assessed as cell growth at 10 uM after 48 hrs by SRB assay relative to untreated control; settings: NCI-H23, 48 h, read-out: Activity; method in brief: as §2
DU-145 = experiment: Cytotoxicity against human DU145 cells assessed as cell growth at 10 uM after 48 hrs by SRB assay relative to untreated control; settings: DU-145, 48 h, read-out: Activity; method in brief: as §1
SR = experiment: Cytotoxicity against human SR cells assessed as cell growth at 10 uM after 48 hrs by SRB assay relative to untreated control; settings: read-out: Activity; method in brief: as §3
Malme-3M = experiment: Cytotoxicity against human MALME-3M cells assessed as cell growth at 10 uM after 48 hrs by SRB assay relative to untreated control; settings: read-out: Activity; method in brief: as §1
[2] = Cytotoxicity against human Hs578T cells assessed as cell growth at 10 uM after 48 hrs by SRB assay relative to untreated control; settings: Hs-578T, read-out: Activity; method in brief: as §1
COLO 205 = experiment: Cytotoxicity against human COLO205 cells assessed as cell growth at 10 uM after 48 hrs by SRB assay relative to untreated control; settings: COLO 205, 48 h, read-out: Activity; method in brief: as §1
HCT-116 = experiment: Cytotoxicity against human HCT116 cells assessed as cell growth at 10 uM after 48 hrs by SRB assay relative to untreated control; settings: HCT-116, 48 h, read-out: Activity; method in brief: as §1
U-251 = experiment: Cytotoxicity against human U251 cells assessed as cell growth at 10 uM after 48 hrs by SRB assay relative to untreated control; settings: U-251, 48 h, read-out: Activity; method in brief: as §3
SF-268 = experiment: Cytotoxicity against human SF268 cells assessed as cell growth at 10 uM after 48 hrs by SRB assay relative to untreated control; settings: SF-268, 48 h, read-out: Activity; method in brief: as §2
NCI-H322M = experiment: Cytotoxicity against human NCI-H322M cells assessed as cell growth at 10 uM after 48 hrs by SRB assay relative to untreated control; settings: read-out: Activity; method in brief: as §2
LOX IMVI = experiment: Cytotoxicity against human LOXIMVI cells assessed as cell growth at 10 uM after 48 hrs by SRB assay relative to untreated control; settings: read-out: Activity; method in brief: as §1
K562 = experiment: Cytotoxicity against human K562 cells assessed as cell growth at 10 uM after 48 hrs by SRB assay relative to untreated control; settings: K562, 48 h, read-out: Activity; method in brief: as §1
[3] = Cytotoxicity against human UACC257 cells assessed as cell growth at 10 uM after 48 hrs by SRB assay relative to untreated control; settings: UACC-257, 48 h, read-out: Activity; method in brief: as §3
SW-620 = experiment: Cytotoxicity against human SW620 cells assessed as cell growth at 10 uM after 48 hrs by SRB assay relative to untreated control; settings: SW-620, 48 h, read-out: Activity; method in brief: as §3
RXF 393 = experiment: Cytotoxicity against human RXF393 cells assessed as cell growth at 10 uM after 48 hrs by SRB assay relative to untreated control; settings: RXF 393, 48 h, read-out: Activity; method in brief: as §2
786-0 = experiment: Cytotoxicity against human […] cells assessed as cell growth at 10 uM after 48 hrs by SRB assay relative to untreated control; settings: 786-0, 48 h, read-out: Activity; method in brief: as §1
[4] = Cytotoxicity against human NCI-ADR-RES cells assessed as cell growth at 10 uM after 48 hrs by SRB assay relative to untreated control; settings: read-out: Activity; method in brief: as §2
UACC-62 = experiment: Cytotoxicity against human UACC62 cells assessed as cell growth at 10 uM after 48 hrs by SRB assay relative to untreated control; settings: UACC-62, 48 h, read-out: Activity; method in brief: as §3
SF-295 = experiment: Cytotoxicity against human SF295 cells assessed as cell growth at 10 uM after 48 hrs by SRB assay relative to untreated control; settings: SF-295, 48 h, read-out: Activity; method in brief: as §2
MOLT-4 = experiment: Cytotoxicity against human MOLT4 cells assessed as cell growth at 10 uM after 48 hrs by SRB assay relative to untreated control; settings: MOLT-4, 48 h, read-out: Activity; method in brief: as §2
PC-3 = experiment: Cytotoxicity against human PC3 cells assessed as cell growth at 10 uM after 48 hrs by SRB assay relative to untreated control; settings: PC-3, 48 h, read-out: Activity; method in brief: as §2
HCT-15 = experiment: Cytotoxicity against human HCT15 cells assessed as cell growth at 10 uM after 48 hrs by SRB assay relative to untreated control; settings: HCT-15, 48 h, read-out: Activity; method in brief: as §1
T47D = experiment: Cytotoxicity against human T47D cells assessed as cell growth at 10 uM after 48 hrs by SRB assay relative to untreated control; settings: read-out: Activity; method in brief: as §3
SK-OV-3 = experiment: Cytotoxicity against human SKOV3 cells assessed as cell growth at 10 uM after 48 hrs by SRB assay relative to untreated control; settings: SK-OV-3, 48 h, read-out: Activity; method in brief: as §3
HOP-62 = experiment: Cytotoxicity against human HOP62 cells assessed as cell growth at 10 uM after 48 hrs by SRB assay relative to untreated control; settings: HOP-62, 48 h, read-out: Activity; method in brief: as §1
A498 = experiment: Cytotoxicity against human A498 cells assessed as cell growth at 10 uM after 48 hrs by SRB assay relative to untreated control; settings: A498, 48 h, read-out: Activity; method in brief: as §1

Row | SMILES | growth at 10 µM (KM12) [%] | growth at 10 µM (OVCAR-3) [%] | growth at 10 µM (HOP-92) [%] | growth at 10 µM (BT-549) [%] | growth at 10 µM [1] [%] | growth at 10 µM (SNB-75) [%] | growth at 10 µM (NCI-H23) [%] | growth at 10 µM (DU-145) [%] | growth at 10 µM (SR) [%] | growth at 10 µM (Malme-3M) [%] | growth at 10 µM [2] [%] | growth at 10 µM (COLO 205) [%] | growth at 10 µM (HCT-116) [%] | growth at 10 µM (U-251) [%] | growth at 10 µM (SF-268) [%] | growth at 10 µM (NCI-H322M) [%] | growth at 10 µM (LOX IMVI) [%] | growth at 10 µM [3] [%] | growth at 10 µM (SW-620) [%] | growth at 10 µM (RXF 393) [%] | also measured
1 | Cc1ccc(C2=Nc3nc4ccccn4c3C(=O)[C@H](C)N2)cc1 | 70.3 | 90.4 | 66.3 | 85.7 | 88.7 | 68 | 85 | 112 | 42.2 | 82.6 | 94.8 | 80.4 | 91.1 | 95.5 | 99.7 | 81.7 | 88.6 | 90.3 | 82.3 | 105 | growth at 10 µM (K562): 47.1%; growth at 10 µM (786-0): 98.4%; growth at 10 µM [4]: 79.6%; growth at 10 µM (UACC-62): 80.1%; growth at 10 µM (SF-295): 87.4%; growth at 10 µM (MOLT-4): 75.9%; growth at 10 µM (PC-3): 72.9%; growth at 10 µM (HCT-15): 71.9%; growth at 10 µM (T47D): 103%; growth at 10 µM (SK-OV-3): 90.2%; growth at 10 µM (HOP-62): 62.9%; growth at 10 µM (A498): 99.1%
2 | C[C@@H]1NC(c2ccc(N(C)C)cc2)=Nc2nc3ccccn3c2C1=O | 96.3 | 101 | 33 | 88.1 | 91.8 | 70 | 79.8 | 109 | 86.6 | 100 | 83.3 | 94.2 | 101 | 94.8 | 103 | 69.2 | 87 | 97.6 | 85.3 | 111 | growth at 10 µM (K562): 82.2%; growth at 10 µM (786-0): 102%; growth at 10 µM [4]: 80.3%; growth at 10 µM (UACC-62): 83.7%; growth at 10 µM (SF-295): 92.1%; growth at 10 µM (MOLT-4): 84.2%; growth at 10 µM (HCT-15): 94.7%; growth at 10 µM (T47D): 80.7%; growth at 10 µM (SK-OV-3): 91%; growth at 10 µM (HOP-62): 74.2%; growth at 10 µM (A498): 88.8%
3 | O=C1c2c(nc3ccccn23)NC(=O)N2CCC[C@@H]12 | 105 | 108 | 86.2 | 82.8 | 104 | 96.5 | 98.5 | 100 | 126 | 93.1 | 94.6 | 123 | 89 | 95.8 | 100 | 106 | 92.8 | 91 | 106 | 104 | growth at 10 µM (786-0): 98.6%; growth at 10 µM [4]: 100%; growth at 10 µM (UACC-62): 104%; growth at 10 µM (SF-295): 100%; growth at 10 µM (MOLT-4): 120%; growth at 10 µM (PC-3): 93.8%; growth at 10 µM (HCT-15): 99.9%; growth at 10 µM (T47D): 92.8%; growth at 10 µM (SK-OV-3): 99.7%; growth at 10 µM (HOP-62): 97.1%; growth at 10 µM (A498): 88.5%
